WNV protease inh = WNV NS2B-NS3 proteinase inhibition; P06935; WNV NS2B-NS3 protease, fluorogenic substrate Ex360/Em465; active compounds read low; z-score (no concentration beside the values); hit rate 0.18% among 65,000; AID 577; in the data active = z-score below about -3
RORa activator = activators of human nuclear receptor RORA; CHO-K1 Gal4-RORA LBD luciferase reporter, luminescence; percent increase over mock-subtracted basal signal; activation, % at 10 µM; P35398; AID 560; hit rate 1.5% among 65,000;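 active = activation above the mean of all tested compounds plus 3 SD, cut at about 49% in these data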;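 note: 0% = DMSO-treated RORA cells and 100% = added signal equal to DMSO minus mock-transfected cells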
SF1 activator = activates the human nuclear receptor SF-1; Q13285; CHO-K1 Gal4-SF-1 LBD luciferase reporter; % increase over DMSO SF-1-specific signal; activation, % at 10 µM; hit rate 1.9% among 65,000; AID 522;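 active = activation above the mean activation of all tested compounds plus 3 SD, cut at about 50% in these data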
Target sequence (Q13285 whole entry, looked up, the tested form may be a part): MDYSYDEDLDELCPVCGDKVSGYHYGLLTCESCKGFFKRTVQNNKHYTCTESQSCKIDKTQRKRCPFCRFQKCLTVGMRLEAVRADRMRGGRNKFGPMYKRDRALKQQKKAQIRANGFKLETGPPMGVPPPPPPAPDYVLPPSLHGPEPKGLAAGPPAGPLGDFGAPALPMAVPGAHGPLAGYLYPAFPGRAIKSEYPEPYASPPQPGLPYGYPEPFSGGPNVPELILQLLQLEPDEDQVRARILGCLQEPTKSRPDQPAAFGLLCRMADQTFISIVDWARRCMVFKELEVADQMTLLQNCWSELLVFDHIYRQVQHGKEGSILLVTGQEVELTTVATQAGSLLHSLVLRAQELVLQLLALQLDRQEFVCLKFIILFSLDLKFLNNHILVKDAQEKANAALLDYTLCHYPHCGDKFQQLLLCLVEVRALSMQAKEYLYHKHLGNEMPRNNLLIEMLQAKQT
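Material: Gal4–SF-1 LBD one-hybrid luciferase reporter in CHO-K1 cells | Amount: 4,000 cells per well | Compound dosing: 10 µM single point, 1% DMSO | Schedule: 20 h compound treatment, 37 °C | Measured by: SteadyLite luciferase luminescence | Evaluation: Percent activation versus DMSO | Control set: DMSO-treated SF-1-transfected cells as negative, DMSO-treated mock-transfected cells lacking SF-1 as background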
MT1-MMP txn act = MT1-MMP promoter transcription activation; HT1080 MT1-MMP promoter luciferase reporter, luminescence, overnight; active compounds read high; activation factor at 10 µM; hit rate 0.16% among 86,000; AID 750;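 active = activation factor of at least 2 for MT1-MMP transcription at 10 µM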
MMP13 inh = MMP13 (human) collagenase inhibition. MMP-13 fTHP FRET cleavage, Mca fluorescence. inhibition, % at 4 µM. hit rate 0.07% among 65,000. AID 570;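 active = inhibition above the mean of compound-free control plate wells plus 3 SD, cut at about 14% in these data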;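 note: 0% = DMSO wells and 100% = wells with reference MMP-13 inhibitor after basal subtraction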
* = called active by the depositor; / = no result shown. Compounds with a hit are over-represented: about 2.3% of the library has one in this group of screens.

SMILES | WNV protease inh | RORa activator | SF1 activator | MT1-MMP txn act | MMP13 inh
CCOC(=O)c1sc2nc3c(cc2c1N)COC(C)(CC)C3 (stereo unspecified) | / | / | / | 1.4 | /
Cc1ccc(-c2cc(C(=O)N3CCCC3)no2)cc1 | -0.26 | -51 | -51 | 0.1 | 1
Cn1c(C(=O)NCc2cccs2)cc2oc3ccccc3c21 | 1.3 | 60* | 54* | 1 | -1
C#CCn1c(=NC(=O)c2cccs2)sc2cccc(OC)c21 | 0.05 | 79* | 76* | 1.3 | -79
COc1ccc(C(=O)Nc2nnc(C(F)(F)F)s2)cc1 | 1.8 | 46 | 57* | 1.4 | -1
O=C(CSc1nnc(-c2cccs2)o1)c1cccs1 | -0.31 | 27 | 98* | 1.9 | -19
Clc1ccc(-n2ncc3c(NCc4ccc5c(c4)OCO5)ncnc32)cc1 | 0.24 | -1 | 0 | 1.2 | -7
CCSc1nnc(NC(=O)c2cc(C)oc2C)s1 | -0.49 | 60* | 76* | 1.4 | 2
COc1ccc2nc(NC(=O)C3COc4ccccc4O3)sc2c1 (stereo unspecified) | 0.99 | 9 | 22 | 0.9 | 1
CCOC(=O)c1sc(Nc2nc3c(OC)cccc3s2)nc1C | 1.7 | 11 | 64* | 1.6 | -217
O=C(Nc1nnc(C2CCCO2)s1)c1cccs1 (stereo unspecified) | -0.88 | 36 | 36 | 1.3 | 7
O=C1N(CCCCN2C(=O)C3(OCCO3)c3ccccc32)c2ccccc2C12OCCO2 | 0.75 | 3 | 4 | 1.3 | 4
N#Cc1ccc(C23CC4(C2)[C@H](CN(Cc2cccnc2)[C@@H]4c2ccccc2)C3c2ccc(C(F)(F)F)cc2)cc1 (stereo partly specified) | / | / | / | 1.5 | /
CCCCCn1c(-c2ccco2)nc2nc3ccccc3nc21 | 4.8 | -5 | 11 | 1 | -170
COc1ccc(C)cc1-n1nnnc1SCc1nc2ccccc2s1 | 0.6 | 50* | 110* | 1.9 | 0
CC(=O)c1cccc2c(O)c(C3=Nc4ccccc4C3=O)[nH]c12 | / | / | / | 2.3* | /
CC(=O)Nc1c(O)nc(SCC(=O)Nc2ccc(C(C)=O)cc2)[nH]c1=O | -1.1 | 58* | 50* | 1.7 | 1
COc1nc(-c2ccc(C)cc2)ccc1-c1noc(-c2ccco2)n1 | 0.43 | 19 | 16 | 1.2 | -30
Cn1c(CN2CCCC2)nc2cc(NC(=O)c3ccco3)ccc21 | 0.25 | 48 | 50* | 1.3 | 0
CCOC(=O)C1=C(C)Nc2nc3ccccc3n2C1c1ccncc1 (stereo unspecified) | 0.84 | 4 | 9 | 1.1 | 1
Cc1ccc(C)c(/C(O)=C2\C(=O)C(=O)N(CCCN(C)C)C2c2cccnc2)c1 (stereo unspecified) | -0.2 | 8 | -10 | 0.9 | 9
Cc1ccc(C2=NN3C(C2)c2ccccc2OC32C(=O)Nc3ccccc32)cc1 (stereo unspecified) | / | / | / | 2* | /
Clc1cc(Cl)c(OCc2nc(-c3ccccn3)no2)cc1Cl | 0.42 | 52* | 34 | 1.4 | 0
CCC/C=C(\CCC)C(NS(=O)(=O)c1ccc(Cl)cc1)c1ccccc1 (stereo unspecified) | / | / | / | 1.2 | /
CCC/C=C(\CCC)C(NS(=O)(=O)c1cccs1)c1ccc(C(=O)OC)cc1 (stereo unspecified) | / | / | / | 1.2 | /
SMILES | WNV protease inh | RORa activator | SF1 activator | MT1-MMP txn act | MMP13 inh
CCN(CC)C(=O)c1sc(NC(=O)Cc2cccs2)c(C#N)c1C | -4.4* | -2 | 2 | 1 | 0
Cc1nnc(NC(=O)C2COc3ccccc3O2)s1 (stereo unspecified) | 0.15 | 18 | 52* | 1.6 | 3
CCN1CCN(c2ncnc3c2cnn3-c2ccccc2)CC1 | 0.99 | 46 | 56* | 1.4 | -6
CCCCn1cnc2c(c1=O)c1nc3ccccc3nc1n2Cc1ccc2c(c1)OCO2 | -0.7 | -27 | -1 | 1.1 | 3
CC1(C)Cc2nc3sc4c(=O)n(CC(=O)NCc5ccco5)cnc4c3cc2CO1 | -0.38 | 40 | 62* | 1.3 | 3
Cc1ccccc1-c1noc(-c2ccccc2F)n1 | / | / | / | 1.4 | /
CCOc1ccc2nc(NC(=O)c3cnccn3)sc2c1 | -1.6 | 86* | 19 | 0.7 | -8
C#CCn1c(=NC(=O)CSCC(=O)N2CCOCC2)sc2ccccc21 | 1.5 | -20 | 0 | 1.1 | 1
CCCC1(C(=O)OC)C=C2C(=C(C(C)C)C(=O)C2C)CN1 (stereo unspecified) | / | / | / | 1.1 | /
CCOC(=O)N1CCN(C2=CC(=O)OC23CCCCC3)CC1 | -5.2* | -34 | -17 | 1.1 | 1
COC(=O)CNC(=O)C1(C)C=CC2(CCCCC2)N1C(C)=O (stereo unspecified) | / | / | / | 1.2 | /
CC(C)(C)c1ccc(OCc2nc(-c3ccccn3)no2)c(Br)c1 | -0.62 | 67* | 71* | 0.9 | -1
CC1CCCC(C)N1C(=O)c1cc(-c2ccc(Cl)c(Cl)c2)on1 (stereo unspecified) | 0.41 | 76* | 26 | 1.3 | 1

High-throughput results as filed in PubChem BioAssay.
